Results on three compounds are retold here after ChEMBL document CHEMBL1151795, “Novel iron complexes bearing N6-substituted adenosine derivatives: synthesis, magnetic, 57Fe Mössbauer, DFT, and in vitro cytotoxicity studies” (Bioorg Med Chem, 2008).

pIC50: −log10 of the molar value.

Holding throughout (assay type): functional, cell-based
One assay relates to MCF7. Put plainly: Cytotoxicity against human MCF7 cells after 72 hrs by calcein acetoxymethyl assay. A digest of the protocol: (§1)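 Tumour cells kept in DMEM at 37 °C, 5% CO₂, 100% humidity; seeded at about 1.25 × 10⁵ cells/ml and preincubated 12 h. Compounds added at 0.5–50 μM (0.5–200 μM for FeCl₃·6H₂O) for 72 h. Live cells then stained 1 h with calcein AM and fluorescence read at 485/538 nm. IC₅₀ estimated as concentration lethal to 50% of cells; mean of three values.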

The test system of the next assay is HOS. The experiment in a line: Cytotoxicity against human HOS cells after 72 hrs by calcein acetoxymethyl assay. A digest of the protocol:
as §1

A further assay relates to K562. Put plainly: Cytotoxicity against human K562 cells after 72 hrs by calcein acetoxymethyl assay. The essentials:
as §1

For a further assay, the system named is G-361. The experiment in a line: Cytotoxicity against human G361 cells after 72 hrs by calcein acetoxymethyl assay. A digest of the protocol:
as §1

A word on the pIC50: it is the negative decadic logarithm of the IC50, by convention in mol/L. With `OC[C@@H]1O[C@H](n2cnc3c(NCc4ccc(F)cc4)ncnc32)[C@@H](O)[C@H]1O`, the negative logarithm of the IC50 (pIC50) in the assay with MCF7 (Homo sapiens, MCF7, 72 h) is under 4.30; with HOS (Homo sapiens, HOS, 72 h) it was under 4.30; in the assay with K562 (Homo sapiens, K562, 72 h), under 4.30; in the assay with G-361 (Homo sapiens, G-361, 72 h) it was under 4.30.
In the case of `OC[C@@H]1O[C@H](n2cnc3c(NCc4ccc(OC(F)(F)F)cc4)ncnc32)[C@@H](O)[C@H]1O`, the negative-log IC50 (pIC50) is under 4.30 with MCF7 (Homo sapiens, MCF7, 72 h); under 4.30 in the assay with HOS (Homo sapiens, HOS, 72 h); under 4.30 in the assay with K562 (Homo sapiens, K562, 72 h); under 4.30 in the assay with G-361 (Homo sapiens, G-361, 72 h).
Take FeCl3.6H2O: the pIC50 in the assay with MCF7 (mcf7), with HOS (hos), in the assay on K562 (k562) and in the assay on G-361 (g-361) was under 3.70 in each case.
